Key:
[1] = Half life in Balb/c mouse at 2 mg/kg, iv measured after 24 hrs by LC/MS/MS analysis; assay type: ADME, organism-based; conditions: in vivo
Method in brief: (§1)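 BALB/c mice dosed once orally at 8 mg/kg or intravenously at 2 mg/kg. Plasma concentration followed over time, and Cmax, Tmax, AUC0-∞, elimination half-life, clearance and oral bioavailability were derived from it.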

[2] = Toxicity in Balb/c mouse assessed as survival rate at 400 mg/kg, ip measured after 15 days; assay type: organism-based; conditions: in vivo, time 15 day
Method in brief: (§2)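 Acute toxicity: 8-week-old male BALB/c mice, randomized in groups of n = 10, given a single intraperitoneal injection on day zero (vehicle only, 100, 200, 300 or 400 mg/kg). A further untreated group served as normal control. Survival on day 15 was reported as a percentage.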

[3] = Cmax in Balb/c mouse at 2 mg/kg, iv measured after 24 hrs by LC/MS/MS analysis; assay type: ADME, organism-based; parameters: route intravenous, dose 2 mg/kg, time 24 hrs; conditions: in vivo; method in brief: as §1
A549 [4] = test: Induction of apoptosis in human A549 cells assessed as early apoptosis measured after 12 hrs by Annexin V-FITC/ Propidium iodide stain based flow cytometry assay; assay type: functional, cell-based; conditions: dose 0.25-1 µM
Method in brief: (§3)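 Cells double-stained with FITC-annexin V and propidium iodide, then flow cytometry gave the percentages of early and late apoptotic cells.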

[5] = Tmax in Balb/c mouse at 8 mg/kg, po measured after 24 hrs by LC/MS/MS analysis; assay type: ADME, organism-based; conditions: in vivo; method in brief: as §1
[6] = target: T1, Receptor-type tyrosine-protein kinase FLT3 (Homo sapiens, UniProt P36888); test: Inhibition of FLT-3 (unknown origin) using poly (Glu, Tyr)4:1 as substrate in presence of ATP measured after 30 mins by HTRF assay
T1 sequence (P36888 whole entry): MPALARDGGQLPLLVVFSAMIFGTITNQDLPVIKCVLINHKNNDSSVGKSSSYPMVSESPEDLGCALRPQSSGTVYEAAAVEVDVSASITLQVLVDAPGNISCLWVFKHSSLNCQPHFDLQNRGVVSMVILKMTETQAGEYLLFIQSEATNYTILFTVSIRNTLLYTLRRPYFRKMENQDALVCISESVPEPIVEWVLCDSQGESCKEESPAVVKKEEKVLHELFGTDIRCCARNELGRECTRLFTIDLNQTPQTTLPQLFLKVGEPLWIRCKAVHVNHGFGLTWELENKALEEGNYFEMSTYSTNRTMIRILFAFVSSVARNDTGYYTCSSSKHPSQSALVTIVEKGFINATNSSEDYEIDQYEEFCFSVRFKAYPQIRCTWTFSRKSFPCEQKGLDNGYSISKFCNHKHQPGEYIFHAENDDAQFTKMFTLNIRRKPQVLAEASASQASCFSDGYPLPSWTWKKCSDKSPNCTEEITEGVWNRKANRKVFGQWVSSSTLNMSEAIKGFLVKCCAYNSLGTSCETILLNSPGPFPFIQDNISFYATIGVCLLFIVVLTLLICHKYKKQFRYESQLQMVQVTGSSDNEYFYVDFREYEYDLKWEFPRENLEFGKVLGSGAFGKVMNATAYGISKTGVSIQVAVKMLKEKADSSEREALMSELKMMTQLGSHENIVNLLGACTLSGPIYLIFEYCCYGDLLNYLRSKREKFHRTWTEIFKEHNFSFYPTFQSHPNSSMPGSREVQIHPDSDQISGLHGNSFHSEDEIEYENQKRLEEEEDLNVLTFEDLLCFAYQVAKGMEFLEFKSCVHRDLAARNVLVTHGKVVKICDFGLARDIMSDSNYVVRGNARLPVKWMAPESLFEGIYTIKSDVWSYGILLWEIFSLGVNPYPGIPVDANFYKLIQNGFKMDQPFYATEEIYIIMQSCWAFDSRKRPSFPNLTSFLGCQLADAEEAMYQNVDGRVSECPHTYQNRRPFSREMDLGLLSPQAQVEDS

[7] = Half life in Balb/c mouse at 8 mg/kg, po measured after 24 hrs by LC/MS/MS analysis; assay type: ADME, organism-based; conditions: in vivo; method in brief: as §1
A549 [8] = test: Induction of apoptosis in human A549 cells assessed as late apoptosis measured after 12 hrs by Annexin V-FITC/ Propidium iodide stain based flow cytometry assay; assay type: functional, cell-based; conditions: dose 0.25-1 µM; method in brief: as §3
[9] = Cmax in Balb/c mouse at 8 mg/kg, po measured after 24 hrs by LC/MS/MS analysis; assay type: ADME, organism-based; parameters: route oral, time 24 hrs, dose 8 mg/kg; conditions: in vivo; method in brief: as §1
[10] = target: Vascular endothelial growth factor receptor 3 (Homo sapiens, UniProt P35916); test: Inhibition of FLT-4 (unknown origin) using poly (Glu, Tyr)4:1 as substrate in presence of ATP measured after 30 mins by HTRF assay
Vascular endothelial growth factor receptor 3, sequence (P35916 whole entry): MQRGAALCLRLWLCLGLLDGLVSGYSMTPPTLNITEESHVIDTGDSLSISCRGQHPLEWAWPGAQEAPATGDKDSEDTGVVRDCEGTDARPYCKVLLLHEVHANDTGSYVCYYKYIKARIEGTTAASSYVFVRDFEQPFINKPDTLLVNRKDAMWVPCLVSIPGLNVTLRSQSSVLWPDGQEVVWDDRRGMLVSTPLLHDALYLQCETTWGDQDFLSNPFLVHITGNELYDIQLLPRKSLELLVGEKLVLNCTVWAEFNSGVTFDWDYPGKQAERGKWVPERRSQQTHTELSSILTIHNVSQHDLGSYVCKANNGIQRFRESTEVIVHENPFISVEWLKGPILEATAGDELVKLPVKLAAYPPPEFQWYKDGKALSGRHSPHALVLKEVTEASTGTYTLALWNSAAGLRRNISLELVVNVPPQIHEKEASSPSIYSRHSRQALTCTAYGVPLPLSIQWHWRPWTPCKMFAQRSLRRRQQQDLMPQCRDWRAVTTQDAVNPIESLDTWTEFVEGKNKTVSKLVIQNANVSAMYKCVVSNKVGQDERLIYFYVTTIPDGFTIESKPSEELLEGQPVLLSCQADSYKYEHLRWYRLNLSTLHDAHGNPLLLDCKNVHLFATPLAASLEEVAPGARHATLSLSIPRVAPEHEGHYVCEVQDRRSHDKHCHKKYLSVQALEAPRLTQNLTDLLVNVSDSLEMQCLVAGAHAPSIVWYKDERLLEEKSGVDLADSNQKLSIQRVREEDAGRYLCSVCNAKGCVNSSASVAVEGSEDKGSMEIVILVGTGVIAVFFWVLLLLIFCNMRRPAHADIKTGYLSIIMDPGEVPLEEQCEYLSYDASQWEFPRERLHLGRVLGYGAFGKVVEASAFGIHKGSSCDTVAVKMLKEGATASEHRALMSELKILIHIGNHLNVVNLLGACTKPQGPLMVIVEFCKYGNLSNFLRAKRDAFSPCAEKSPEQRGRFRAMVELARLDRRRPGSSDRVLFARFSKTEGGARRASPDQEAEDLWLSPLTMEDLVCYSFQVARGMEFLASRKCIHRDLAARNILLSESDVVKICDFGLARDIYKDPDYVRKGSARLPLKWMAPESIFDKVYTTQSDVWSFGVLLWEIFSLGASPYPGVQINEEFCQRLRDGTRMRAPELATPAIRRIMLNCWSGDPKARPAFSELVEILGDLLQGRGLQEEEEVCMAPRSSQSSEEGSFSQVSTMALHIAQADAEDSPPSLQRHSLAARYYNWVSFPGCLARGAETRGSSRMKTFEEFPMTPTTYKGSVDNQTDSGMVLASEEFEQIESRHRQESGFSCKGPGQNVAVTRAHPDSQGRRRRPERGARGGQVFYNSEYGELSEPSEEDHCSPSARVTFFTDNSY
Method in brief: (§4)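 Kinase inhibition measured by homogeneous time-resolved fluorescence (HTRF) across a panel of Ron, ALK and other tyrosine kinases, with IC50 as the read-out.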

[11] = Toxicity in Balb/c mouse assessed as survival rate at 100 mg/kg, ip measured after 15 days; assay type: organism-based; conditions: in vivo, time 15 day; method in brief: as §2
[12] = Clearance in Balb/c mouse at 8 mg/kg, po measured after 24 hrs by LC/MS/MS analysis; assay type: ADME, organism-based; conditions: in vivo
Method in brief: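 Clearance from the plasma profile of BALB/c mice after a single oral dose of 8 mg/kg.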

[13] = target: Platelet-derived growth factor receptor beta (Homo sapiens, UniProt P09619); test: Inhibition of PDGFR beta (unknown origin) using poly (Glu, Tyr)4:1 as substrate in presence of ATP measured after 30 mins by HTRF assay; method in brief: as §4
Platelet-derived growth factor receptor beta, sequence (P09619 whole entry): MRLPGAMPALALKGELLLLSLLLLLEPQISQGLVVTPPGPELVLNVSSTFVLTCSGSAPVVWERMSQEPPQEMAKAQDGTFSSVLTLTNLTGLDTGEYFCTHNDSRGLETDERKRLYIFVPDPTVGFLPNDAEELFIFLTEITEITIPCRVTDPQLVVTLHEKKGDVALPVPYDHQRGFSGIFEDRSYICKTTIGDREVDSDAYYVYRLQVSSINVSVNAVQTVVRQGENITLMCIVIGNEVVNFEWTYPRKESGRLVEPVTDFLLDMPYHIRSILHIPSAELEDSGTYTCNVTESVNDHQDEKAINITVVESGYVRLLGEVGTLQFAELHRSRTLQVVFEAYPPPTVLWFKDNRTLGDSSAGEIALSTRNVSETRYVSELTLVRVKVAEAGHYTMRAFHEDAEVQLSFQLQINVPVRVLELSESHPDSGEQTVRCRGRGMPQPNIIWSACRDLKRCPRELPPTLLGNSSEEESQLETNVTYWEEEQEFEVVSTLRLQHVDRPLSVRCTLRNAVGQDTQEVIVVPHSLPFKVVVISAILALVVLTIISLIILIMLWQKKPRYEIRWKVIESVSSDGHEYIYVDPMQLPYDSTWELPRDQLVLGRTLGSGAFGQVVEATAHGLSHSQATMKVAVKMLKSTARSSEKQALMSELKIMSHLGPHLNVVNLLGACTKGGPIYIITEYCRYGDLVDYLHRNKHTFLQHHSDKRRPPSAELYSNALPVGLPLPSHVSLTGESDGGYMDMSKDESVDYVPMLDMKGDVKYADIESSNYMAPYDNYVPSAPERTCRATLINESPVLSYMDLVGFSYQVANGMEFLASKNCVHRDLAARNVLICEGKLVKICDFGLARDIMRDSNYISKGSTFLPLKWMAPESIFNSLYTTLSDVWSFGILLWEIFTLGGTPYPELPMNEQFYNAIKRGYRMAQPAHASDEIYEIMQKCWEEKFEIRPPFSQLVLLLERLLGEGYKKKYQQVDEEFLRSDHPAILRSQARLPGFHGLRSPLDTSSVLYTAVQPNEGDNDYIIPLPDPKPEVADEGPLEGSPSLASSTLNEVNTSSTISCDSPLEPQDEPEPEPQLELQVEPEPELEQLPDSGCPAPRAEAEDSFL

[14] = Toxicity in Balb/c mouse assessed as body weight at 100 to 200 mg/kg, ip measured after 15 days; assay type: organism-based; conditions: in vivo, 360 h, dose 100-200 mg/kg, time 15 day
Method in brief: (§5)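 Acute toxicity in 8-week-old male BALB/c mice, randomized into groups of n = 10. Single intraperitoneal dose on day 0 of vehicle or 100, 200, 300 or 400 mg/kg, plus an untreated control group. Mice watched for 15 days for deaths, abnormalities, anaphylactic or allergic reactions and body weight loss.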

A549 [15] = test: Induction of cell cycle arrest in human A549 cells assessed as increased accumulation of cells at G2/M phase measured after 24 hrs by Propidium iodide stain based Flow cytometry assay; assay type: functional; conditions: dose 0.25-1 µM
Method in brief: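 A549 cells exposed to vehicle or 0.25, 0.5 or 1.0 µM compound. DNA content measured by propidium iodide staining with RNase and flow cytometry, and the G2/M fraction was scored.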

MKN-45 = test: Cytotoxicity against human MKN-45 cells assessed as inhibition of cell proliferation measured after 72 hrs by MTT assay; assay type: functional, cell-based; conditions: MKN-45, 72 h
[16] = Selectivity index, ratio of IC50 for human HUVEC cells assessed as inhibition of cell proliferation to IC50 of HT-29 cells assessed as inhibition of cell proliferation; assay type: toxicity; conditions: HUVEC cells versus HT-29 cells, read-out: Selectivity Index
[17] = Toxicity in Balb/c mouse assessed as allergic reaction at 100 to 200 mg/kg, ip measured after 15 days; assay type: organism-based; conditions: in vivo, 360 h, dose 100-200 mg/kg, time 15 day; method in brief: as §5
[18] = AUC (0 to infinity) in Balb/c mouse at 2 mg/kg, iv measured after 24 hrs by LC/MS/MS analysis; assay type: ADME, organism-based; parameters: route intravenous, time 24 hrs, dose 2 mg/kg; conditions: in vivo; method in brief: as §1
FHC = test: Cytotoxicity against human FHC cells assessed as inhibtion of cell proliferation measured after 72 hrs by MTT assay

## COCC/C(=N\S(=O)(=O)Cc1ccc(Cl)cc1)Nc1ccc(Oc2ccnc3cc(OCCCN4CCOCC4)c(OC)cc23)c(F)c1
[1]
  half-life: 1.8 h
[2]
  survival at 360 h: 50%
[3]
  Cmax: 676 ng/mL
A549 [4]
  Activity: Dose-dependent effect
[5]
  Tmax: 2.5 h
[6]
  IC50: 7.28 nM
[7]
  half-life: 3.5 h
A549 [8]
  Activity: Dose-dependent effect
[9]
  Cmax: 1230 ng/mL
[10]
  IC50: 358 nM
[11]
  survival at 360 h: 100%
[12]
  CL/F: 19.7 mL/min/kg
[13]
  IC50: 565 nM
[14]
  Activity: Non-Toxic
A549 [15]
  Activity: Dose-dependent effect
MKN-45
  IC50: 480 nM
[16]
  selectivity ratio: 4.2
[17]
  Activity: Non-Toxic
[18]
  AUC: 2.3 µg/h/mL
FHC
  IC50: 6120 nM

Source: ChEMBL document CHEMBL4765349, “Design, synthesis and biological evaluation of novel N-sulfonylamidine-based derivatives as c-Met inhibitors via Cu-catalyzed three-component reaction” (Eur J Med Chem, 2020)
